According to ChEMBL document CHEMBL5303300, “EUbOPEN Chemogenomics Library - Multiplex” (2023):
Values joined by “and” are separate entries in the source; they are usually repeats but may differ in a detail not shown here. Equal entries are not always repeated.

Tests used:
Type in all cases: toxicity, cell-based
[1] = test system: U2OS; assay: Multiplex assay against U2OS; settings: human, number of replicates 2
Method in brief: (§1)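 With compound added, live cells were imaged on a CQ1 microscope at 37°C and 5% CO2; staining with Hoechst33342, BioTracker Green Microtubule Cytoskeleton Dye, MitoTracker Red and Annexin V Alexa Fluor 680 had been done at seeding. The CellPathfinder machine-learning gating scheme split cells into Hoechst high-intensity objects or normal cells, normal cells into healthy, pyknosed or fragmented nuclei, and pyknosed cells into mitotic or apoptotic. The tubulin, mitochondrial-mass and membrane-permeability phenotypes are per cents of healthy-nucleus cells.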

[2] = test system: HEK-293T; assay: Multiplex assay against HEK293T; settings: human, number of replicates 2; method in brief: as §1
[3] = test system: Fibroblast; assay: Multiplex assay against human fibroblast; settings: number of replicates 2; method in brief: as §1
[4] = 12 h, 1 µM, compound concentration 1 uM
[5] = 12 h, 10 µM, compound concentration 10 uM
[6] = 24 h, 1 µM, compound concentration 1 uM
[7] = 24 h, 10 µM, compound concentration 10 uM
[8] = 48 h, 1 µM, compound concentration 1 uM
[9] = 48 h, 10 µM, compound concentration 10 uM

Cc1cc(C2CCCNC2)ccc1Nc1ncc(Br)c(NCc2cccc3c2C(C)(C)C(=O)N3)n1 (stereo not given)
Population Apoptotic (%) [1, 4]: 50% and 63% | Population Healthy Nuclei (%) [1, 4]: 57% and 78% | Population Hoechst High Intensity Objects (%) [1, 4]: 0% | Population Membrane Permeable-Phenotype (%) [1, 4]: 31% and 29% | Population Mitochondria Different-Phenotype (%) [1, 4]: 9% and 19% | Population Mitotic Cells (%) [1, 4]: 50% and 36% | Population Normal (%) [1, 4]: 100% | Population Pyknosed Nuclei (%) [1, 4]: 10% and 11% | Population Tubulin-Different-Phenotype (%) [1, 4]: 65% and 44% | Total Cell Count [1, 4]: 56 and 99 | Population Apoptotic (%) [1, 5]: 82% and 73% | Population Fragmented Nuclei (%) [1, 5]: 28% and 14% | Population Healthy Nuclei (%) [1, 5]: 42% and 69% | Population Hoechst High Intensity Objects (%) [1, 5]: 0% | Population Membrane Permeable-Phenotype (%) [1, 5]: 24% and 20% | Population Mitochondria Different-Phenotype (%) [1, 5]: 56% and 54% | Population Mitotic Cells (%) [1, 5]: 17% and 26% | Population Normal (%) [1, 5]: 100% | Population Pyknosed Nuclei (%) [1, 5]: 28% and 16% | Population Tubulin-Different-Phenotype (%) [1, 5]: 88% and 83% | Population Apoptotic (%) [1, 6]: 70% and 51% | Population Healthy Nuclei (%) [1, 6]: 54% and 72% | Population Hoechst High Intensity Objects (%) [1, 6]: 1% and 0% | Population Membrane Permeable-Phenotype (%) [1, 6]: 17% and 15% | Population Mitochondria Different-Phenotype (%) [1, 6]: 34% and 21% | Population Mitotic Cells (%) [1, 6]: 30% and 48% | Population Normal (%) [1, 6]: 98% and 100% | Population Pyknosed Nuclei (%) [1, 6]: 18% and 21% | Population Tubulin-Different-Phenotype (%) [1, 6]: 75% and 58% | Total Cell Count [1, 6]: 54 and 125 | Population Apoptotic (%) [1, 7]: 88% and 66% | Population Fragmented Nuclei (%) [1, 7]: 27% and 10% | Population Hoechst High Intensity Objects (%) [1, 7]: 0% | Population Membrane Permeable-Phenotype (%) [1, 7]: 66% and 31% | Population Mitochondria Different-Phenotype (%) [1, 7]: 66% and 61% | Population Mitotic Cells (%) [1, 7]: 12% and 33% | Population Normal (%) [1, 7]: 100% and 99% | Population Pyknosed Nuclei (%) [1, 7]: 53% and 25% | Population Tubulin-Different-Phenotype (%) [1, 7]: 88% and 82% | Population Apoptotic (%) [1, 8]: 87% and 70% | Population Fragmented Nuclei (%) [1, 8]: 8% and 20% | Population Healthy Nuclei (%) [1, 8]: 74% and 64% | Population Hoechst High Intensity Objects (%) [1, 8]: 0% and 1% | Population Membrane Permeable-Phenotype (%) [1, 8]: 13% and 14% | Population Mitochondria Different-Phenotype (%) [1, 8]: 16% and 21% | Population Mitotic Cells (%) [1, 8]: 12% and 30% | Population Normal (%) [1, 8]: 100% and 98% | Population Pyknosed Nuclei (%) [1, 8]: 17% and 15% | Population Tubulin-Different-Phenotype (%) [1, 8]: 63% and 46% | Total Cell Count [1, 8]: 175 and 65 | Population Apoptotic (%) [1, 9]: 91% and 87% | Population Fragmented Nuclei (%) [1, 9]: 19% and 8% | Population Hoechst High Intensity Objects (%) [1, 9]: 0% and 2% | Population Membrane Permeable-Phenotype (%) [1, 9]: 100% and 43% | Population Mitochondria Different-Phenotype (%) [1, 9]: 50% and 83% | Population Mitotic Cells (%) [1, 9]: 8% and 12% | Population Normal (%) [1, 9]: 100% and 97% | Population Pyknosed Nuclei (%) [1, 9]: 76% and 43% | Population Tubulin-Different-Phenotype (%) [1, 9]: 100% and 82% | Population Apoptotic (%) [2, 4]: 54% | Population Fragmented Nuclei (%) [2, 4]: 4% and 2% | Population Healthy Nuclei (%) [2, 4]: 88% and 83% | Population Hoechst High Intensity Objects (%) [2, 4]: 12% and 15% | Population Membrane Permeable-Phenotype (%) [2, 4]: 2% and 1% | Population Mitochondria Different-Phenotype (%) [2, 4]: 46% and 53% | Population Mitotic Cells (%) [2, 4]: 45% | Population Normal (%) [2, 4]: 87% and 84% | Population Pyknosed Nuclei (%) [2, 4]: 7% and 13% | Population Tubulin-Different-Phenotype (%) [2, 4]: 94% and 92% | Total Cell Count [2, 4]: 482 and 397 | Population Apoptotic (%) [2, 5]: 79% and 80% | Population Fragmented Nuclei (%) [2, 5]: 5% and 6% | Population Healthy Nuclei (%) [2, 5]: 89% | Population Hoechst High Intensity Objects (%) [2, 5]: 13% and 15% | Population Membrane Permeable-Phenotype (%) [2, 5]: 6% and 2% | Population Mitochondria Different-Phenotype (%) [2, 5]: 44% and 59% | Population Mitotic Cells (%) [2, 5]: 20% | Population Normal (%) [2, 5]: 86% and 84% | Population Pyknosed Nuclei (%) [2, 5]: 5% and 4% | Population Tubulin-Different-Phenotype (%) [2, 5]: 95% | Total Cell Count [2, 5]: 520 and 580 | Population Apoptotic (%) [2, 6]: 67% and 55% | Population Fragmented Nuclei (%) [2, 6]: 8% and 5% | Population Healthy Nuclei (%) [2, 6]: 84% and 87% | Population Hoechst High Intensity Objects (%) [2, 6]: 14% and 13% | Population Membrane Permeable-Phenotype (%) [2, 6]: 1% | Population Mitochondria Different-Phenotype (%) [2, 6]: 39% and 34% | Population Mitotic Cells (%) [2, 6]: 32% and 44% | Population Normal (%) [2, 6]: 85% and 86% | Population Pyknosed Nuclei (%) [2, 6]: 7% and 6% | Population Tubulin-Different-Phenotype (%) [2, 6]: 89% and 88% | Total Cell Count [2, 6]: 567 and 602 | Population Apoptotic (%) [2, 7]: 75% and 80% | Population Fragmented Nuclei (%) [2, 7]: 4% and 8% | Population Healthy Nuclei (%) [2, 7]: 89% and 85% | Population Hoechst High Intensity Objects (%) [2, 7]: 17% and 18% | Population Membrane Permeable-Phenotype (%) [2, 7]: 8% and 0% | Population Mitochondria Different-Phenotype (%) [2, 7]: 53% and 64% | Population Mitotic Cells (%) [2, 7]: 25% and 20% | Population Normal (%) [2, 7]: 82% and 81% | Population Pyknosed Nuclei (%) [2, 7]: 5% | Population Tubulin-Different-Phenotype (%) [2, 7]: 97% and 95% | Total Cell Count [2, 7]: 550 and 640 | Population Apoptotic (%) [2, 8]: 26% and 35% | Population Fragmented Nuclei (%) [2, 8]: 12% and 9% | Population Healthy Nuclei (%) [2, 8]: 84% and 87% | Population Hoechst High Intensity Objects (%) [2, 8]: 18% and 20% | Population Membrane Permeable-Phenotype (%) [2, 8]: 2% | Population Mitochondria Different-Phenotype (%) [2, 8]: 13% and 17% | Population Mitotic Cells (%) [2, 8]: 73% and 65% | Population Normal (%) [2, 8]: 81% and 79% | Population Pyknosed Nuclei (%) [2, 8]: 3% and 2% | Population Tubulin-Different-Phenotype (%) [2, 8]: 73% and 85% | Total Cell Count [2, 8]: 832 and 880 | Population Apoptotic (%) [2, 9]: 74% and 87% | Population Fragmented Nuclei (%) [2, 9]: 10% and 12% | Population Healthy Nuclei (%) [2, 9]: 77% and 70% | Population Hoechst High Intensity Objects (%) [2, 9]: 16% and 24% | Population Membrane Permeable-Phenotype (%) [2, 9]: 2% and 3% | Population Mitochondria Different-Phenotype (%) [2, 9]: 65% and 68% | Population Mitotic Cells (%) [2, 9]: 25% and 12% | Population Normal (%) [2, 9]: 83% and 75% | Population Pyknosed Nuclei (%) [2, 9]: 12% and 16% | Population Tubulin-Different-Phenotype (%) [2, 9]: 91% | Total Cell Count [2, 9]: 517 and 572 | Population Apoptotic (%) [3, 4]: 58% and 42% | Population Fragmented Nuclei (%) [3, 4]: 10% | Population Healthy Nuclei (%) [3, 4]: 61% and 64% | Population Hoechst High Intensity Objects (%) [3, 4]: 0% | Population Membrane Permeable-Phenotype (%) [3, 4]: 13% and 5% | Population Mitochondria Different-Phenotype (%) [3, 4]: 5% and 3% | Population Mitotic Cells (%) [3, 4]: 42% and 57% | Population Normal (%) [3, 4]: 99% and 100% | Population Pyknosed Nuclei (%) [3, 4]: 27% and 25% | Population Tubulin-Different-Phenotype (%) [3, 4]: 50% and 49% | Total Cell Count [3, 4]: 184 and 193 | Population Apoptotic (%) [3, 5]: 40% and 38% | Population Fragmented Nuclei (%) [3, 5]: 29% and 27% | Population Healthy Nuclei (%) [3, 5]: 59% and 56% | Population Hoechst High Intensity Objects (%) [3, 5]: 1% and 0% | Population Membrane Permeable-Phenotype (%) [3, 5]: 9% and 11% | Population Mitochondria Different-Phenotype (%) [3, 5]: 2% and 5% | Population Mitotic Cells (%) [3, 5]: 60% and 61% | Population Normal (%) [3, 5]: 98% and 99% | Population Pyknosed Nuclei (%) [3, 5]: 10% and 15% | Population Tubulin-Different-Phenotype (%) [3, 5]: 82% and 69% | Total Cell Count [3, 5]: 382 and 328 | Population Apoptotic (%) [3, 6]: 57% and 62% | Population Fragmented Nuclei (%) [3, 6]: 8% and 14% | Population Healthy Nuclei (%) [3, 6]: 71% and 60% | Population Hoechst High Intensity Objects (%) [3, 6]: 0% | Population Membrane Permeable-Phenotype (%) [3, 6]: 3% and 7% | Population Mitochondria Different-Phenotype (%) [3, 6]: 6% and 12% | Population Mitotic Cells (%) [3, 6]: 42% and 38% | Population Normal (%) [3, 6]: 100% and 99% | Population Pyknosed Nuclei (%) [3, 6]: 20% and 25% | Population Tubulin-Different-Phenotype (%) [3, 6]: 43% and 46% | Total Cell Count [3, 6]: 198 and 199 | Population Apoptotic (%) [3, 7]: 65% and 74% | Population Fragmented Nuclei (%) [3, 7]: 17% and 10% | Population Healthy Nuclei (%) [3, 7]: 59% and 62% | Population Hoechst High Intensity Objects (%) [3, 7]: 1% and 0% | Population Membrane Permeable-Phenotype (%) [3, 7]: 7% and 2% | Population Mitochondria Different-Phenotype (%) [3, 7]: 21% and 31% | Population Mitotic Cells (%) [3, 7]: 34% and 25% | Population Normal (%) [3, 7]: 98% and 99% | Population Pyknosed Nuclei (%) [3, 7]: 22% and 27% | Population Tubulin-Different-Phenotype (%) [3, 7]: 86% and 79% | Total Cell Count [3, 7]: 279 and 234 | Population Apoptotic (%) [3, 8]: 70% and 65% | Population Fragmented Nuclei (%) [3, 8]: 11% and 16% | Population Healthy Nuclei (%) [3, 8]: 73% and 63% | Population Hoechst High Intensity Objects (%) [3, 8]: 0% | Population Membrane Permeable-Phenotype (%) [3, 8]: 3% | Population Mitochondria Different-Phenotype (%) [3, 8]: 3% and 9% | Population Mitotic Cells (%) [3, 8]: 29% and 34% | Population Normal (%) [3, 8]: 100% | Population Pyknosed Nuclei (%) [3, 8]: 15% and 20% | Population Tubulin-Different-Phenotype (%) [3, 8]: 39% and 30% | Total Cell Count [3, 8]: 180 and 175 | Population Apoptotic (%) [3, 9]: 93% and 96% | Population Fragmented Nuclei (%) [3, 9]: 11% and 16% | Population Healthy Nuclei (%) [3, 9]: 40% and 48% | Population Hoechst High Intensity Objects (%) [3, 9]: 6% and 2% | Population Mitochondria Different-Phenotype (%) [3, 9]: 53% and 52% | Population Mitotic Cells (%) [3, 9]: 6% and 3% | Population Normal (%) [3, 9]: 93% and 97% | Population Pyknosed Nuclei (%) [3, 9]: 48% and 34% | Population Tubulin-Different-Phenotype (%) [3, 9]: 83% and 78% | Total Cell Count [3, 9]: 164 and 169
